Activity calls are given as the source filed them. The rule behind the calls is not given here.
Key:
MRC5 = experiment: Cytotoxicity against human MRC5 cells assessed as reduction in cell viability after 72 hrs by MTT assay; format: cell-based; conditions: MRC5, 72 h
HeLa = experiment: Cytotoxicity against human HeLa cells assessed as reduction in cell viability after 72 hrs by MTT assay; format: functional, cell-based
MDA-MB-231 = experiment: Cytotoxicity against human MDA-MB-231 cells assessed as reduction in cell viability after 72 hrs by MTT assay; format: functional, cell-based; conditions: MDA-MB-231, 72 h
MCF7 = experiment: Cytotoxicity against human MCF7 cells assessed as reduction in cell viability after 72 hrs by MTT assay; format: functional, cell-based; conditions: MCF7, 72 h
Raji = experiment: Cytotoxicity against human Raji cells assessed as reduction in cell viability after 72 hrs by MTT assay; format: functional, cell-based
Jurkat = experiment: Cytotoxicity against human Jurkat cells assessed as reduction in cell viability after 72 hrs by MTT assay; format: functional, cell-based
HL-60 = experiment: Cytotoxicity against human HL60 cells assessed as reduction in cell viability after 72 hrs by MTT assay; format: functional, cell-based; conditions: HL-60, 72 h
K562 [1] = experiment: Cytotoxicity against human K562 cells assessed as reduction in cell viability after 72 hrs by MTT assay; format: functional, cell-based; conditions: K562, 72 h
A549 = experiment: Cytotoxicity against human A549 cells assessed as reduction in cell viability after 72 hrs by MTT assay; format: functional, cell-based; conditions: A549, 72 h
K562 [2] = experiment: Cell cycle arrest in human K562 cells assessed as accumulation at sub G1 phase at IC50 after 72 hrs by propidium iodide staining based flow cytometry (reference value: 1.48%); format: functional
K562 [3] = experiment: Cell cycle arrest in human K562 cells assessed as accumulation at G0/G1 phase at IC50 after 72 hrs by propidium iodide staining based flow cytometry (reference value: 38.48%); format: functional
K562 [4] = experiment: Cell cycle arrest in human K562 cells assessed as accumulation at S phase at IC50 after 72 hrs by propidium iodide staining based flow cytometry (reference value: 41.03%); format: functional
K562 [5] = experiment: Cell cycle arrest in human K562 cells assessed as accumulation at G2/M phase at IC50 after 72 hrs by propidium iodide staining based flow cytometry (reference value: 19.01%); format: functional
K562 [6] = experiment: Induction of apoptosis in human K562 cells assessed as specific apoptosis by Annexin V-FITC/propidium iodide staining based flow cytometry; format: functional; parameters: concentration or dose not given beside the values
K562 [7] = experiment: Induction of apoptosis in human K562 cells assessed as specific necrosis by Annexin V-FITC/propidium iodide staining based flow cytometry; format: functional; parameters: concentration or dose not given beside the values
K562 [8] = experiment: Induction of apoptosis in human K562 cells assessed as decrease in Bcl-2 expression level by Western blot analysis; format: functional, cell-based
Method in brief: (§1)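 Western blot of treated K562 cells for Bcl-2, Bax, activated caspase 3 and cleaved PARP (85 kDa fragment). Blots developed by ECL, with band expression quantified by densitometry against an untreated control sample.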

K562 [9] = experiment: Induction of apoptosis in human K562 cells assessed as increase in Bax expression level by Western blot analysis; format: functional, cell-based; method in brief: as §1
K562 [10] = experiment: Induction of apoptosis in human K562 cells assessed as increase in caspase 3 expression level by Western blot analysis; format: functional, cell-based; method in brief: as §1
K562 [11] = experiment: Induction of apoptosis in human K562 cells assessed as increase in cleaved PARP expression level by Western blot analysis; format: functional, cell-based; method in brief: as §1
K562 [12] = experiment: Cell cycle arrest in human K562 cells assessed as total cell levels at G0/G1 phase at IC50 after 72 hrs by propidium iodide staining based flow cytometry (reference value: 39.97%); format: functional
K562 [13] = experiment: Cell cycle arrest in human K562 cells assessed as total cell levels at S phase at IC50 after 72 hrs by propidium iodide staining based flow cytometry (reference value: 36.49%); format: functional
K562 [14] = experiment: Cell cycle arrest in human K562 cells assessed as total cell levels at G2/M phase at IC50 after 72 hrs by propidium iodide staining based flow cytometry (reference value: 14.31%); format: functional
K562 [15] = experiment: Cell cycle arrest in human K562 cells assessed as total cell levels at M4 phase at IC50 after 72 hrs by propidium iodide staining based flow cytometry (reference value: 0.50%); format: functional
K562 [16] = experiment: Induction of apoptosis in human K562 cells assessed as gated necrotic cells by Annexin V-FITC/propidium iodide staining based flow cytometry (reference value: 0.24%); format: functional
K562 [17] = experiment: Induction of apoptosis in human K562 cells assessed as gated late apoptotic cells by Annexin V-FITC/propidium iodide staining based flow cytometry (reference value: 0.88%); format: functional
K562 [18] = experiment: Induction of apoptosis in human K562 cells assessed as gated viable cells by Annexin V-FITC/propidium iodide staining based flow cytometry (reference value: 95.78%); format: functional
K562 [19] = experiment: Induction of apoptosis in human K562 cells assessed as gated early apoptotic cells by Annexin V-FITC/propidium iodide staining based flow cytometry (reference value: 3.18%); format: functional
K562 [20] = experiment: Induction of apoptosis in human K562 cells assessed as total necrotic cells by Annexin V-FITC/propidium iodide staining based flow cytometry (reference value: 0.23%); format: functional
K562 [21] = experiment: Induction of apoptosis in human K562 cells assessed as total late apoptotic cells by Annexin V-FITC/propidium iodide staining based flow cytometry (reference value: 0.77%); format: functional
K562 [22] = experiment: Induction of apoptosis in human K562 cells assessed as total viable cells by Annexin V-FITC/propidium iodide staining based flow cytometry (reference value: 92.45%); format: functional
K562 [23] = experiment: Induction of apoptosis in human K562 cells assessed as total early apoptotic cells by Annexin V-FITC/propidium iodide staining based flow cytometry (reference value: 3.07%); format: functional
K562 [24] = experiment: Potency index, ratio of doxorubicin IC50 to compound IC50 for human K562 cells; format: functional

O=C1C=C[C@]2(C[C@H](OC(=O)/C=C/c3ccccc3)[C@H](c3ccccc3)O2)O1
IC50 (MRC5): > 100 µM | IC50 (HeLa): 14.5 µM | IC50 (MDA-MB-231): 5230 nM | IC50 (MCF7): 5.34 µM | IC50 (Raji): 9680 nM | IC50 (Jurkat): 5630 nM | IC50 (HL-60): 3.41 µM | IC50 (K562 [1]): 4620 nM | IC50 (A549): 1020 nM | Activity (K562 [2]): 5.69% | Activity (K562 [3]): 21.01% | Activity (K562 [4]): 38.09% | Activity (K562 [5]): 35.21% | Activity (K562 [6]): 81.79% | Activity (K562 [7]): 1.97% | Activity (K562 [8]): Active | Activity (K562 [9]): Active | Activity (K562 [10]): inactive | Activity (K562 [11]): inactive | Activity (K562 [12]): 17.87% | Activity (K562 [13]): 31.69% | Activity (K562 [14]): 29.57% | Activity (K562 [15]): 4.73% | Activity (K562 [16]): 2.09% | Activity (K562 [17]): 15.25% | Activity (K562 [18]): 15.4% | Activity (K562 [19]): 67.26% | Activity (K562 [20]): 1.67% | Activity (K562 [21]): 12.17% | Activity (K562 [22]): 12.29% | Activity (K562 [23]): 53.67%

O=C1C=C[C@@]2(C[C@H](OC(=O)/C=C/c3ccccc3)[C@H](c3ccccc3)O2)O1
IC50 (MRC5): > 100 µM | IC50 (HeLa): 58.5 µM | IC50 (MDA-MB-231): 3640 nM | IC50 (MCF7): 11.4 µM | IC50 (Raji): 2280 nM | IC50 (Jurkat): 1020 nM | IC50 (HL-60): 9.65 µM | IC50 (K562 [1]): 4650 nM | IC50 (A549): 250 nM | Activity (K562 [2]): 12.49% | Activity (K562 [3]): 27.11% | Activity (K562 [4]): 42.16% | Activity (K562 [5]): 18.24% | Activity (K562 [6]): 6.76% | Activity (K562 [7]): 28.29% | Activity (K562 [8]): Active | Activity (K562 [9]): inactive | Activity (K562 [10]): Active | Activity (K562 [11]): Active | Activity (K562 [12]): 18.23% | Activity (K562 [13]): 27.97% | Activity (K562 [14]): 12.13% | Activity (K562 [15]): 8.27% | Activity (K562 [16]): 8.36% | Activity (K562 [17]): 10.47% | Activity (K562 [18]): 31.14% | Activity (K562 [19]): 50.03% | Activity (K562 [20]): 6.66% | Activity (K562 [21]): 8.34% | Activity (K562 [22]): 24.8% | Activity (K562 [23]): 39.85%

O=C1C=C[C@]2(C[C@H](O)[C@@H](c3ccccc3)O2)O1
IC50 (MRC5): > 100 µM | Ratio IC50 (K562 [24]): 2 | IC50 (HeLa): 0.34 µM | IC50 (MDA-MB-231): 1890 nM | IC50 (MCF7): 11.6 µM | IC50 (Raji): 2340 nM | IC50 (Jurkat): 210 nM | IC50 (HL-60): 1.06 µM | IC50 (K562 [1]): 120 nM | IC50 (A549): 29000 nM | Activity (K562 [2]): 1.6% | Activity (K562 [3]): 32.52% | Activity (K562 [4]): 59.02% | Activity (K562 [5]): 6.86% | Activity (K562 [6]): 22.6% | Activity (K562 [7]): 1.08% | Activity (K562 [8]): Active | Activity (K562 [9]): inactive | Activity (K562 [10]): Active | Activity (K562 [11]): Active | Activity (K562 [12]): 25.97% | Activity (K562 [13]): 47.93% | Activity (K562 [14]): 5.47% | Activity (K562 [15]): 1.26% | Activity (K562 [16]): 5.02% | Activity (K562 [17]): 16.8% | Activity (K562 [18]): 69.31% | Activity (K562 [19]): 8.88% | Activity (K562 [20]): 1.21% | Activity (K562 [21]): 4.05% | Activity (K562 [22]): 16.71% | Activity (K562 [23]): 2.14%

COc1ccc(/C=C/C(=O)O[C@H]2C[C@@]3(C=CC(=O)O3)O[C@H]2c2ccccc2)cc1
IC50 (MRC5): > 100 µM | IC50 (HeLa): 9.94 µM | IC50 (MDA-MB-231): 2690 nM | IC50 (MCF7): 3.25 µM | IC50 (Raji): 3050 nM | IC50 (Jurkat): 2540 nM | IC50 (HL-60): 2.25 µM | IC50 (K562 [1]): 1020 nM | IC50 (A549): 450 nM | Activity (K562 [2]): 3.23% | Activity (K562 [3]): 47.26% | Activity (K562 [4]): 29.4% | Activity (K562 [5]): 20.11% | Activity (K562 [6]): 2.36% | Activity (K562 [7]): 1.6% | Activity (K562 [8]): Active | Activity (K562 [9]): inactive | Activity (K562 [10]): Active | Activity (K562 [11]): Active | Activity (K562 [12]): 42.31% | Activity (K562 [13]): 26.32% | Activity (K562 [14]): 18.76% | Activity (K562 [15]): 2.89% | Activity (K562 [16]): 2.44% | Activity (K562 [17]): 0.29% | Activity (K562 [18]): 95.84% | Activity (K562 [19]): 1.42% | Activity (K562 [20]): 2.34% | Activity (K562 [21]): 0.28% | Activity (K562 [22]): 91.77% | Activity (K562 [23]): 1.36%

O=C1C=C[C@@]2(C[C@H](OC(=O)/C=C/c3ccc([N+](=O)[O-])cc3)[C@H](c3ccccc3)O2)O1
IC50 (MRC5): > 100 µM | IC50 (HeLa): 24.8 µM | IC50 (MDA-MB-231): 1250 nM | IC50 (MCF7): 4.31 µM | IC50 (Raji): 1640 nM | IC50 (Jurkat): 4030 nM | IC50 (HL-60): 4.36 µM | IC50 (K562 [1]): 2220 nM | IC50 (A549): 850 nM | Activity (K562 [2]): 40.08% | Activity (K562 [3]): 30.15% | Activity (K562 [4]): 22.7% | Activity (K562 [5]): 7.07% | Activity (K562 [6]): 70.03% | Activity (K562 [7]): 1.76% | Activity (K562 [8]): Active | Activity (K562 [9]): inactive | Activity (K562 [10]): Active | Activity (K562 [11]): Active | Activity (K562 [12]): 24.92% | Activity (K562 [13]): 18.76% | Activity (K562 [14]): 6.42% | Activity (K562 [15]): 33.19% | Activity (K562 [16]): 2.29% | Activity (K562 [17]): 1.62% | Activity (K562 [18]): 26.49% | Activity (K562 [19]): 69.6% | Activity (K562 [20]): 1.03% | Activity (K562 [21]): 0.73% | Activity (K562 [22]): 11.93% | Activity (K562 [23]): 31.35%
